How the values were obtained:
[1] = molecular target: T1, Epidermal growth factor receptor (Homo sapiens, UniProt P00533); assay: Inhibition of EGF-stimulated tyrosine phosphorylation in A431 cells expressing EGF-R
Balb/MK = assay: Inhibition of proliferation of EGF-dependent BALB/MK cells; format: functional, cell-based; details: Mus musculus
NIH3T3 [2] = assay: Inhibition of PDGF-stimulated tyrosine phosphorylation in BALB/c3T3 cells; format: functional, cell-based; details: Mus musculus
Procedure, shortened: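 Total cellular tyrosine phosphorylation was stimulated with PDGF in BALB/c 3T3 cells and read by microtiter ELISA. Results are reported as IC50 in µM.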

NIH3T3 [3] = assay: Inhibition of PDGF-induced c-fos mRNA expression in BALB/c 3T3 cells; format: functional, cell-based; details: Mus musculus
[4] = molecular target: Protein kinase C alpha type (Homo sapiens, UniProt P17252); assay: Inhibition of Protein kinase C alpha
Procedure, shortened: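 Enzymes purified as previously reported. Compounds were dissolved in DMSO and diluted in buffer to a final assay DMSO of 1%. IC50 values are averages of at least three determinations.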

[5] = molecular target: Proto-oncogene tyrosine-protein kinase Src (Homo sapiens, UniProt P12931); assay: Inhibition of tyrosine kinase c-Src
Sequence of Proto-oncogene tyrosine-protein kinase Src (P12931 2-536 limits assumed): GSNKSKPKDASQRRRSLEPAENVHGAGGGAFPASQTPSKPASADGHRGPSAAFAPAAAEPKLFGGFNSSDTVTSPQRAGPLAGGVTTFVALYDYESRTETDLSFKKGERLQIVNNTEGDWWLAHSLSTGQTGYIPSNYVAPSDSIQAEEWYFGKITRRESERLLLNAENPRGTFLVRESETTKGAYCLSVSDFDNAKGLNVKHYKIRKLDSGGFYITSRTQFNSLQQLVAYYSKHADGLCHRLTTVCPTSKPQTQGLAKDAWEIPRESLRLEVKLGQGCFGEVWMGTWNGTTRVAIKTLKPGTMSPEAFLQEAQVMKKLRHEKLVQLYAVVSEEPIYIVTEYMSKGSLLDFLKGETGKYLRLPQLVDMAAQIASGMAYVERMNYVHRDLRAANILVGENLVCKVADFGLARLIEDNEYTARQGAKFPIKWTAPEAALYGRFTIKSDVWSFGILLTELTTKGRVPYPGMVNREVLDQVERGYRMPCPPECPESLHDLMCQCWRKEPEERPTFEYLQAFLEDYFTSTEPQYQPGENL
Procedure, shortened: (§1)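 Enzyme purification and in vitro kinase assay as previously described. Compounds dissolved in DMSO and diluted in buffer to 1% DMSO final in the assay. IC50 values are averages of at least three determinations.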

[6] = molecular target: Tyrosine-protein kinase ABL (Homo sapiens, UniProt P00519+P42684); assay: Inhibition of tyrosine kinase v-Abl; format: protein assay; procedure, shortened: as §1
[7] = molecular target: T1, Epidermal growth factor receptor; assay: In vitro inhibitory activity against epidermal growth factor receptor

T1 sequence (P00533 whole entry): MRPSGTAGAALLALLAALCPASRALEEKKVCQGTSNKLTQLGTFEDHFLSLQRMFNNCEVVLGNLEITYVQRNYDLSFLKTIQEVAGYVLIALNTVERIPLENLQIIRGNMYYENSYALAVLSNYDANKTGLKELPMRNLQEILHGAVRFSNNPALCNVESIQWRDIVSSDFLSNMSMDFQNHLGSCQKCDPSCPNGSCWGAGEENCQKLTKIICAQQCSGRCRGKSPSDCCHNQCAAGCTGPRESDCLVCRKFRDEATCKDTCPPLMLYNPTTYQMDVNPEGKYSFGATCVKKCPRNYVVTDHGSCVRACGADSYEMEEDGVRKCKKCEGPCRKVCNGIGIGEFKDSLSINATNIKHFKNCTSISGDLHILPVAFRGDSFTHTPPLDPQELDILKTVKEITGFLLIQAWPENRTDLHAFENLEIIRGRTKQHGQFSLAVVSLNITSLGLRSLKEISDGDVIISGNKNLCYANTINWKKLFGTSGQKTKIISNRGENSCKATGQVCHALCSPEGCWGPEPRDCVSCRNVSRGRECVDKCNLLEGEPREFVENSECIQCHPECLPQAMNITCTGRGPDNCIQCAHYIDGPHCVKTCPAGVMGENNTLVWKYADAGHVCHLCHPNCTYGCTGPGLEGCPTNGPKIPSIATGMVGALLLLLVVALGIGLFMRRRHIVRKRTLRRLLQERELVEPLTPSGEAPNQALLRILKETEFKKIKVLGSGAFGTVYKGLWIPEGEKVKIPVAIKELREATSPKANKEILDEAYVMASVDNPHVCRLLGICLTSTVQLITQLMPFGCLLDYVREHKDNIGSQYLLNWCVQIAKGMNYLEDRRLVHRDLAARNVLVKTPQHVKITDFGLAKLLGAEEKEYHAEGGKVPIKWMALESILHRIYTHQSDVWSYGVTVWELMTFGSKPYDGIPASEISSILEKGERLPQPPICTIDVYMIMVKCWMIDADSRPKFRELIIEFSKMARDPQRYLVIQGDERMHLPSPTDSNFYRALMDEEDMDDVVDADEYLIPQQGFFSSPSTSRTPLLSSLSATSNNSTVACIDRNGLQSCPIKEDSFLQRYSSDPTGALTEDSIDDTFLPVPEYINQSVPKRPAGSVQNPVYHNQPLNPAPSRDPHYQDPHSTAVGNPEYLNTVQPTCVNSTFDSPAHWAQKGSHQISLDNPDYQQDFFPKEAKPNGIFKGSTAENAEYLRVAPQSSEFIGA

Compound	IC50 [4] [µM]	IC50 [5] [µM]	IC50 [6] [µM]	IC50 [7] [µM]	IC50 (Balb/MK) [µM]	also measured
Cc1[nH]c2ncnc(Nc3cccc(C(=O)O)c3)c2c1C	–	–	–	16.3	–	–
Clc1cccc(Nc2ncnc3[nH]c(-c4ccccc4)c(-c4ccccc4)c23)c1	–	> 100	> 100	–	> 50	IC50 (NIH3T3 [2]): > 10 µM
Cc1[nH]c2ncnc(Nc3cccc(O)c3)c2c1C	–	–	–	1.25	–	–
Clc1cccc(Nc2ncnc3[nH]c4c(c23)CCCC4)c1	> 100	> 100	> 100	–	0.98	IC50 (NIH3T3 [2]): > 10 µM; IC50 (NIH3T3 [3]): > 100 µM
CCc1ccccc1Nc1ncnc2[nH]c(C)c(C)c12	–	–	–	> 100	–	–
Cc1[nH]c2ncnc(Nc3cccc(Cl)c3)c2c1-c1ccccc1	–	> 100	> 100	0.23	38.3	IC50 [1]: 6 µM
Cc1[nH]c2ncnc(Nc3cccc(F)c3)c2c1C	> 100	> 100	99	–	29.9	IC50 [1]: > 100 µM
Cc1nc(Nc2cccc(Cl)c2)c2c(C)c(C)[nH]c2n1	–	–	–	> 100	–	–
Cc1[nH]c2ncnc(Nc3cccc(Br)c3)c2c1C	> 100	> 100	2.3	–	1.4	IC50 [1]: 1.5 µM; IC50 (NIH3T3 [2]): > 10 µM; IC50 (NIH3T3 [3]): > 100 µM
Cc1[nH]c2ncnc(Nc3ccccc3)c2c1C	75	> 100	–	–	–	IC50 (NIH3T3 [2]): > 10 µM
Cc1[nH]c2ncnc(NC3CCCCC3)c2c1C	–	–	–	6.92	–	–
Cc1cccc(Nc2ncnc3[nH]c4c(c23)CCCC4)c1	> 100	> 100	> 100	–	> 50	IC50 [1]: > 100 µM; IC50 (NIH3T3 [2]): > 10 µM
Cc1ccc(Nc2ncnc3[nH]c(C)c(C)c23)cc1	–	–	–	2.1	–	–
Cc1[nH]c2ncnc(Nc3cccc(Cl)c3)c2c1C	> 100	> 100	40.5	–	–	IC50 (NIH3T3 [3]): > 100 µM
Clc1cccc(Nc2ncnc3[nH]c4ccccc4c23)c1	> 100	> 100	30	0.006	0.47	IC50 [1]: 0.12 µM; IC50 (NIH3T3 [3]): > 100 µM

More lines, main results first:

IC50 [4] [µM]	IC50 [5] [µM]	IC50 [6] [µM]	IC50 [7] [µM]	Compound	IC50 (Balb/MK) [µM]	also measured
> 100	> 100	> 100	–	Brc1cccc(Nc2ncnc3[nH]c4c(c23)CCCC4)c1	1.4	IC50 [1]: 0.4 µM; IC50 (NIH3T3 [2]): > 10 µM; IC50 (NIH3T3 [3]): > 100 µM
> 100	> 100	> 100	–	c1ccc(Nc2ncnc3[nH]c4c(c23)CCCC4)cc1	–	IC50 (NIH3T3 [2]): > 10 µM
–	–	–	> 100	CCOC(=O)c1cccc(Nc2ncnc3[nH]c(C)c(C)c23)c1	–	–
–	–	–	75.1	Cc1[nH]c2ncnc(Nc3ccccc3Cl)c2c1C	–	–
–	–	–	2.5	Cc1[nH]c2ncnc(Oc3cccc(Cl)c3)c2c1C	–	–
–	–	–	1.08	Cc1[nH]c2ncnc(NCc3ccccc3)c2c1C	–	–
–	–	–	0.42	Oc1cccc(Nc2ncnc3[nH]c4c(c23)CCCC4)c1	–	–
–	–	–	25.7	O=C(O)c1cccc(Nc2ncnc3[nH]c4c(c23)CCCC4)c1	–	–
> 100	> 100	5.3	–	Cc1cccc(Nc2ncnc3[nH]c(C)c(C)c23)c1	7.2	IC50 [1]: > 100 µM
–	–	–	> 50	Cc1[nH]c2ncnc(Nc3ccc(Cl)cc3)c2c1C	–	–
> 100	> 100	> 100	0.01	Cc1c(-c2ccccc2)[nH]c2ncnc(Nc3cccc(Cl)c3)c12	> 50	IC50 [1]: 6 µM; IC50 (NIH3T3 [2]): > 10 µM
–	–	–	1.9	Cc1[nH]c2ncnc(Nc3cccc(C(F)(F)F)c3)c2c1C	–	–
–	–	–	1.2	COc1cccc(Nc2ncnc3[nH]c(C)c(C)c23)c1	–	–
–	–	–	0.86	COc1cccc(Nc2ncnc3[nH]c4c(c23)CCCC4)c1	–	–
–	–	–	0.2	Cc1[nH]c2ncnc(Nc3cccc(C#N)c3)c2c1C	–	–
–	–	–	> 50	CCc1ccc(Nc2ncnc3[nH]c4c(c23)CCCC4)cc1	–	–
–	–	–	0.5	Cc1[nH]c2ncnc(N(C)c3cccc(Cl)c3)c2c1C	–	–
–	–	–	77.5	CCc1ccc(Nc2ncnc3[nH]c(C)c(C)c23)cc1	–	–
